# Laboratory results taken from ChEMBL document CHEMBL1125291, “New 8-(trifluoromethyl)-substituted quinolones. The benefits of the 8-fluoro group with reduced phototoxic risk” (1992).
# Experiments:
# Mus musculus [1] = organism: Mus musculus; assay: Dose required to induce phototoxic reaction in 50% of mice by probit method at different dosage forms.; assay type: functional
# Escherichia coli [2] = assay: In vivo efficacy in mouse protection test in Escherichia coli Vogel administered by subcutaneous injection.; assay type: functional; conditions: Escherichia coli, sc; read-out: PD50
# How it was run: (§1)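 Acute lethal systemic infections in female Charles River CD-1 mice. A single dose was given at challenge, orally by gavage or by subcutaneous injection. PD50 (median protective dose, mg/kg) was determined.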
# Streptococcus pyogenes [3] = assay: In vivo efficacy (s.c.) against Streptococcus pyogenes C-203 in mouse protection test; assay type: functional; conditions: Streptococcus pyogenes, sc; read-out: PD50; how it was run: as §1
# Pseudomonas aeruginosa [4] = assay: In vivo efficacy (orally) against Pseudomonas aeruginosa in mouse protection test; assay type: functional; conditions: Pseudomonas aeruginosa, po; read-out: PD50; how it was run: as §1
# Staphylococcus aureus [5] = assay: Minimum inhibitory concentration (MIC) against gram positive bacteria Staphylococcus aureus H-228.; assay type: functional; conditions: Staphylococcus aureus; read-out: MIC
# How it was run: (§2)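 MICs were determined by standard broth microtitration against 11 Gram-positive and Gram-negative organisms, in µg/mL. Values come from duplicate or triplicate experiments and are accurate to ±50%.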
# Pseudomonas aeruginosa [6] = assay: Minimum inhibitory concentration (MIC) against gram negative bacteria Pseudomonas aeruginosa UI-18.; assay type: functional; conditions: Pseudomonas aeruginosa; read-out: MIC; how it was run: as §2
# Mus musculus [7] = assay: Maximum tolerance dose was measured for phototoxic skin reaction by po administration; assay type: functional
# Streptococcus pneumoniae [8] = assay: In vivo efficacy (s.c.) against Streptococcus pneumoniae SV-1 in mouse protection test; assay type: functional; conditions: Streptococcus pneumoniae, sc; read-out: PD50; how it was run: as §1
# Mus musculus [9] = organism: Mus musculus; assay: Days of the first positive reaction in […] mice.; assay type: functional
# How it was run: (§3)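 Phototoxic skin reaction test in depilated female CD-1 mice. A single oral dose (gavage) or subcutaneous dose was given, followed 1 h later by 3 h of UVA exposure (320–400 nm). The regimen was repeated for up to 4 consecutive days, with initial doses of 30, 100 and 300 mg/kg. PTD50 was derived by the probit method. The first day of positive reaction and the no-effect dose were taken from the raw data.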
# Enterococcus faecalis = assay: Minimum inhibitory concentration (MIC) against gram positive bacteria Streptococcus faecalis MGH-2.; assay type: functional; conditions: Enterococcus faecalis; read-out: MIC; how it was run: as §2
# Mus musculus [10] = organism: Mus musculus; assay: Dose which has no effect to induce phototoxic reaction in 50% of mice by probit method.; assay type: functional
# Streptococcus pneumoniae [11] = assay: In vivo efficacy (orally) against Streptococcus pneumoniae SV-1 in mouse protection test; assay type: functional; conditions: Streptococcus pneumoniae, po; read-out: PD50; how it was run: as §1
# Escherichia coli [12] = assay: Minimum inhibitory concentration (MIC) against gram negative bacteria Escherichia coli H-560.; assay type: functional; conditions: Escherichia coli; read-out: MIC; how it was run: as §2
# [13] = Minimum inhibitory concentration (MIC) against gram negative bacteria Prot. rettgeri M-1771.; assay type: functional, Providencia rettgeri; conditions: Providencia rettgeri; read-out: MIC; how it was run: as §2
# Mus musculus [14] = organism: Mus musculus; assay: Number of mice which show positive phototoxic reaction in 5 mice; assay type: functional
# Streptococcus pneumoniae [15] = assay: Minimum inhibitory concentration (MIC) against gram positive bacteria Streptococcus pneumoniae SV-1.; assay type: functional; conditions: Streptococcus pneumoniae; read-out: MIC; how it was run: as §2
# Staphylococcus aureus [16] = assay: Minimum inhibitory concentration (MIC) against gram positive bacteria Staphylococcus aureus UC-76.; assay type: functional; conditions: Staphylococcus aureus; read-out: MIC; how it was run: as §2
# Enterobacter cloacae = assay: Minimum inhibitory concentration (MIC) against gram negative bacteria Enterobacter cloacae MA-2646.; assay type: functional
# Streptococcus pyogenes [17] = assay: Minimum inhibitory concentration (MIC) against gram positive bacteria Streptococcus pyogenes C-203.; assay type: functional; conditions: Streptococcus pyogenes; read-out: MIC; how it was run: as §2
# Escherichia coli [18] = assay: Minimum inhibitory concentration (MIC) against gram negative bacteria Escherichia coli Vogel.; assay type: functional; conditions: Escherichia coli; read-out: MIC; how it was run: as §2
# Klebsiella pneumoniae = assay: Minimum inhibitory concentration (MIC) against gram negative bacteria Klebsiella pneumoniae MGH-2.; assay type: functional; conditions: Klebsiella pneumoniae; read-out: MIC; how it was run: as §2
# Escherichia coli [19] = assay: In vivo efficacy in mouse protection test in Escherichia coli Vogel dose administered orally by gavage.; assay type: functional; conditions: Escherichia coli, po; read-out: PD50; how it was run: as §1
# Streptococcus pyogenes [20] = assay: In vivo efficacy (orally) against Streptococcus pyogenes C-203 in mouse protection test; assay type: functional; conditions: Streptococcus pyogenes, po; read-out: PD50; how it was run: as §1
# Pseudomonas aeruginosa [21] = assay: In vivo efficacy (s.c.) against Pseudomonas aeruginosa in mouse protection test; assay type: functional; conditions: Pseudomonas aeruginosa, sc; read-out: PD50; how it was run: as §1
# Mus musculus [22] = organism: Mus musculus; assay: Number of mice which show positive phototoxic reaction.; assay type: functional; how it was run: as §3
# Mus musculus [23] = assay: Maximum tolerance dose was measured for phototoxic skin reaction by po administration in mice; assay type: functional
# How it was run: (§4)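 Depilated female CD-1 mice got a single oral (gavage) or subcutaneous dose, then UVA (320–400 nm) exposure for 3 h starting 1 h post-dose. This was repeated for up to 4 consecutive days. Initial doses were 30, 100 and 300 mg/kg. PTD50 was derived by probit. First day of positive reaction and no-effect dose were taken from the raw data.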
# Escherichia coli [24] = assay: Minimum inhibitory concentration (MIC) against gram negative bacteria Escherichia coli H-560; assay type: functional; how it was run: as §2
# [25] = Days of the first positive reaction in […] mice; assay type: functional, Mus musculus; how it was run: as §4
# Staphylococcus aureus [26] = assay: Minimum inhibitory concentration (MIC) against gram positive bacteria Staphylococcus aureus H-228; assay type: functional; how it was run: as §2
# [27] = Minimum inhibitory concentration (MIC) against gram negative bacteria Prot. rettgeri M-1771; assay type: functional; conditions: Providencia rettgeri; how it was run: as §2
# Mus musculus [28] = organism: Mus musculus; assay: Dose required to induce phototoxic reaction in 50% of mice by […] reactions at different dosage forms; assay type: functional; how it was run: as §4
# [29] = Number of mice which show positive phototoxic reaction in 15 mice; assay type: functional, Mus musculus; how it was run: as §3
smiles,measurement,setting,value
NC1CCN(c2cc3c(cc2F)c(=O)c(C(=O)O)cn3C2CC2)C1 (configuration not stated),PTD50,Mus musculus [1],>300 mg/kg
same,ED50,Escherichia coli [2],0.5 mg/kg
same,ED50,Streptococcus pyogenes [3],11 mg/kg
same,ED50,Pseudomonas aeruginosa [4],49 mg/kg
same,MIC,Staphylococcus aureus [5],0.1 µg/mL
same,MIC,Pseudomonas aeruginosa [6],0.1 µg/mL
same,MTD,Mus musculus [7],300 mg/kg
same,ED50,Streptococcus pneumoniae [8],23 mg/kg
same,Day of first positve reaction,Mus musculus [9],0
same,MIC,Enterococcus faecalis,0.1 µg/mL
same,No effect dose,Mus musculus [10],300 mg/kg
same,ED50,Streptococcus pneumoniae [11],> 100 mg/kg
same,MIC,Escherichia coli [12],0.006 µg/mL
same,MIC,[13],0.1 µg/mL
same,No. of pos rxns,Mus musculus [14],0
same,MIC,Streptococcus pneumoniae [15],0.05 µg/mL
same,MIC,Staphylococcus aureus [16],0.025 µg/mL
same,MIC,Enterobacter cloacae,0.025 µg/mL
same,MIC,Streptococcus pyogenes [17],0.1 µg/mL
same,MIC,Escherichia coli [18],0.05 µg/mL
same,MIC,Klebsiella pneumoniae,0.05 µg/mL
same,ED50,Escherichia coli [19],3.4 mg/kg
same,ED50,Streptococcus pyogenes [20],97 mg/kg
same,ED50,Pseudomonas aeruginosa [21],5.4 mg/kg
NC1CCCN(c2cc3c(cc2F)c(=O)c(C(=O)O)cn3C2CC2)C1 (configuration not stated),PTD50,Mus musculus [1],>100 mg/kg
same,ED50,Escherichia coli [2],1.4 mg/kg
same,ED50,Streptococcus pyogenes [3],8 mg/kg
same,MIC,Staphylococcus aureus [5],0.8 µg/mL
same,MIC,Pseudomonas aeruginosa [6],0.8 µg/mL
same,MTD,Mus musculus [7],100 mg/kg
same,Day of first positve reaction,Mus musculus [9],0
same,MIC,Enterococcus faecalis,0.2 µg/mL
same,No effect dose,Mus musculus [10],100 mg/kg
same,MIC,Escherichia coli [12],0.1 µg/mL
same,MIC,[13],0.8 µg/mL
same,No. of pos rxns,Mus musculus [22],0
same,MIC,Streptococcus pneumoniae [15],0.2 µg/mL
same,MIC,Staphylococcus aureus [16],0.05 µg/mL
same,MIC,Enterobacter cloacae,0.1 µg/mL
same,MIC,Streptococcus pyogenes [17],0.1 µg/mL
same,MIC,Escherichia coli [18],0.1 µg/mL
same,MIC,Klebsiella pneumoniae,0.2 µg/mL
same,ED50,Escherichia coli [19],15 mg/kg
same,ED50,Streptococcus pyogenes [20],> 50 mg/kg
O=C(O)c1cn(C2CC2)c2c(C(F)(F)F)c(N3CCNCC3)c(F)cc2c1=O,PTD50,Mus musculus [1],>100 mg/kg
same,MTD,Mus musculus [23],100 mg/kg
same,ED50,Escherichia coli [2],0.9 mg/kg
same,MIC,Pseudomonas aeruginosa [6],1.6 µg/mL
same,ED50,Streptococcus pneumoniae [8],26 mg/kg
same,MIC,Escherichia coli [24],0.05 µg/mL
same,MIC,Enterococcus faecalis,0.4 µg/mL
same,No effect dose,Mus musculus [10],100 mg/kg
same,ED50,Streptococcus pneumoniae [11],75 mg/kg
same,No. of pos rxns,Mus musculus [14],0
same,MIC,Streptococcus pneumoniae [15],0.4 µg/mL
same,MIC,Staphylococcus aureus [16],0.1 µg/mL
same,MIC,Enterobacter cloacae,0.05 µg/mL
same,MIC,Streptococcus pyogenes [17],0.4 µg/mL
same,Day of first positve reaction,[25],0
same,MIC,Escherichia coli [18],0.05 µg/mL
same,MIC,Klebsiella pneumoniae,0.1 µg/mL
same,ED50,Escherichia coli [19],1.8 mg/kg
same,MIC,Staphylococcus aureus [26],0.4 µg/mL
same,MIC,[27],0.2 µg/mL
O=C(O)c1cn(C2CC2)c2c(F)c(N3CCNCC3)c(F)cc2c1=O,ED50,Escherichia coli [2],0.26 mg/kg
same,ED50,Streptococcus pyogenes [3],8.9 mg/kg
same,ED50,Pseudomonas aeruginosa [4],6.6 mg/kg
same,MIC,Staphylococcus aureus [5],0.4 µg/mL
same,MIC,Pseudomonas aeruginosa [6],0.2 µg/mL
same,PTD50,Mus musculus [28],171 mg/kg
same,MTD,Mus musculus [7],100 mg/kg
same,ED50,Streptococcus pneumoniae [8],29 mg/kg
same,MIC,Enterococcus faecalis,0.4 µg/mL
same,No effect dose,Mus musculus [10],100 mg/kg
same,ED50,Streptococcus pneumoniae [11],59 mg/kg
same,MIC,Escherichia coli [12],0.013 µg/mL
same,MIC,[13],0.1 µg/mL
same,No. of pos rxns,Mus musculus [14],0
same,MIC,Streptococcus pneumoniae [15],0.8 µg/mL
same,MIC,Staphylococcus aureus [16],0.1 µg/mL
same,MIC,Enterobacter cloacae,0.025 µg/mL
same,MIC,Streptococcus pyogenes [17],0.8 µg/mL
same,Day of first positve reaction,[25],0
same,MIC,Escherichia coli [18],0.05 µg/mL
same,MIC,Klebsiella pneumoniae,0.05 µg/mL
same,ED50,Escherichia coli [19],0.45 mg/kg
same,ED50,Streptococcus pyogenes [20],33 mg/kg
same,ED50,Pseudomonas aeruginosa [21],2.5 mg/kg
NC1CCN(c2c(F)cc3c(=O)c(C(=O)O)cn(C4CC4)c3c2F)C1 (configuration not stated),PTD50,Mus musculus [1],4.2 mg/kg
same,ED50,Escherichia coli [2],0.2 mg/kg
same,ED50,Streptococcus pyogenes [3],2.3 mg/kg
same,ED50,Pseudomonas aeruginosa [4],6.5 mg/kg
same,MIC,Staphylococcus aureus [5],0.05 µg/mL
same,MIC,Pseudomonas aeruginosa [6],0.1 µg/mL
same,MTD,Mus musculus [7],6 mg/kg
same,ED50,Streptococcus pneumoniae [8],5.5 mg/kg
same,Day of first positve reaction,Mus musculus [9],3
same,MIC,Enterococcus faecalis,0.1 µg/mL
same,No effect dose,Mus musculus [10],3 mg/kg
same,ED50,Streptococcus pneumoniae [11],15 mg/kg
same,MIC,Escherichia coli [12],0.003 µg/mL
same,MIC,[13],0.1 µg/mL
same,MIC,Streptococcus pneumoniae [15],0.1 µg/mL
same,MIC,Staphylococcus aureus [16],0.025 µg/mL
same,MIC,Enterobacter cloacae,0.013 µg/mL
same,MIC,Streptococcus pyogenes [17],0.05 µg/mL
same,MIC,Escherichia coli [18],0.025 µg/mL
same,MIC,Klebsiella pneumoniae,0.025 µg/mL
same,ED50,Escherichia coli [19],0.9 mg/kg
same,ED50,Streptococcus pyogenes [20],7.5 mg/kg
same,No. of pos rxns,[29],15
same,ED50,Pseudomonas aeruginosa [21],3 mg/kg
